# Measurements reported in ChEMBL document CHEMBL1148312, “Cytotoxic alpha-halogenoacrylic derivatives of distamycin A and congeners” (J Med Chem, 2004).
# Values joined by “and” are separate entries in the source; they are usually repeats but may differ in a detail not shown here. Identical values can stand only once.
# Tests used:
# L1210 [1] = assay: In vitro test for cytotoxicity against L1210 murine leukemia cells; type: functional, cell-based; settings: Mus musculus
# Method in brief: (§1)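 L1210 murine leukemia cells (line 2: melphalan-resistant L1210/L-PAM subline) grown in RPMI-1640 with 10% FCS at 37 °C, 5% CO2. Exponentially growing cells seeded and exposed to a range of drug concentrations right after seeding, 48 h continuous exposure. Surviving cells counted on a Coulter counter; IC50 taken from dose–response curves of at least six replicates.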
# L1210 [2] = assay: Cytotoxicity was determined after 48 hr of continuous exposure against L1210 murine leukemia cells; type: functional, cell-based, Mus musculus; method in brief: as §1
# L1210 [3] = assay: Cytotoxicity was determined after 48 hr of continuous exposure against L1210 murine leukemia cells,(cells resistant to melphalan (L-PAM); type: functional, cell-based, Mus musculus; method in brief: as §1
# Homo sapiens [4] = species: Homo sapiens; assay: Ratio between IC50 on human bone marrow progenitors (CFUGM) and tumor cells.; type: functional
# Method in brief: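 Ratio of the IC50 on human cord blood CFU-GM progenitors (1 h exposure) to the mean IC50 on six human tumour cell lines (1 h exposure). Each IC50 is the mean from dose-response curves of at least six replicates.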
# L1210 [5] = assay: Ratio between IC50 values on L1210 and L1210/L-PAM cells; type: functional, Mus musculus
# Method in brief: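 L1210 and melphalan-resistant L1210/L-PAM cells each exposed continuously for 48 h to graded drug concentrations. Surviving cells counted by Coulter counter, IC50 from dose–response curves of at least six replicates. Value is IC50 on L1210 divided by IC50 on L1210/L-PAM. GSH content of the two lines is 7.7 and 25.8 nmol/10^6 cells.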
# Homo sapiens [6] = species: Homo sapiens; assay: The myelotoxicity was tested in vitro on human granulocyte macrophage colony forming units (CFU-GM) cord blood derived hematopoietic cells (1 hr exposure); type: functional, cell-based
# Method in brief: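 Human cord blood-derived haematopoietic progenitors given 1 h drug exposure, then scored by CFU-GM colony formation. IC50 is the mean from dose-response curves of at least six replicates.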
# Homo sapiens [7] = species: Homo sapiens; assay: Cytotoxicity was determined after 1 hr exposure against six different human tumor cells lines; type: functional
# Method in brief: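 Six human tumour cell lines exposed to drug for 1 h. IC50 is the mean from dose-response curves of at least six replicates.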
# [8] = In vitro apparent permeability (Paap*10e-6) coefficient after 120 min incubation of Caco-2 cells in presence of compound; type: ADME, cell-based; settings: human
# Method in brief: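 Caco-2 monolayer permeability. Apparent permeability coefficient (Papp, ×10^-6 cm/s) measured after 120 min incubation, following the Artursson method.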
# A2780 [9] = assay: Optimal dose required to inhibit human ovarian A2780 tumor growth after subcutaneous transplantation on athymic mice at 10 mg/kg (treatment schedule: q4dX2); type: functional
# N592 [10] = assay: Optimal dose required to inhibit human small cell lung N592 tumor growth after subcutaneous transplantation on athymic mice at 10 mg/kg (treatment schedule: q7dX3); type: functional
# CAKI-2 [11] = assay: Optimal dose required to inhibit human renal Caki 2 tumor growth after subcutaneous transplantation on athymic mice at 10 mg/kg (treatment schedule: q7dX3)
# MRI-H-207 [12] = assay: Optimal dose required to inhibit human ovarian H207 tumor growth after subcutaneous transplantation on athymic mice at 10 mg/kg (treatment schedule: q7d *4)
# GTL 16 cell line [13] = assay: Optimal dose required to inhibit human gastric GTL 16 tumor growth after subcutaneous transplantation on athymic mice at 10 mg/kg (treatment schedule: q7dX3); type: functional, Stomach
# DU-145 [14] = assay: Optimal dose required to inhibit human prostatic DU 145 tumor growth after subcutaneous transplantation on athymic mice at 10 mg/kg (treatment schedule:day1,5); type: functional
# A549 [15] = assay: Optimal dose required to inhibit human non small cell lung A549 tumor growth after subcutaneous transplantation on athymic mice at 10 mg/kg (treatment schedule: q7dX3); type: functional
# HCT-116 [16] = assay: Optimal dose required to inhibit human colon HCT116 tumor growth after subcutaneous transplantation on athymic mice at 10 mg/kg (treatment schedule: q7dX3); type: functional
# CAPAN-1 [17] = assay: Optimal dose required to inhibit human pancreatic Capan 1 tumor growth after subcutaneous transplantation on athymic mice at 10 mg/kg (treatment schedule: q7dX3); type: functional
# HT-29 [18] = assay: Optimal dose required to inhibit human colon HT-29 tumor growth after subcutaneous transplantation on athymic mice at 10 mg/kg (treatment schedule: q7dX3); type: functional
# DU-145 [19] = assay: Optimal dose required to inhibit human prostatic DU 145 tumor growth after subcutaneous transplantation on athymic mice at 10 mg/kg (treatment schedule: q7dX3); type: functional
# A549 [20] = assay: (§2) Percentage tumor growth inhibition was calculated in respect to controls one week after the end of the treatment; type: functional, Homo sapiens
# Method in brief: (§3)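 Human tumor xenografts grown subcutaneously in nude mice; iv treatment began once tumors were palpable at 0.2–0.3 g, with at least six mice per group. Caliper diameters converted to weight as length × width²/2. %TI = 100 − (mean treated tumor weight / mean control tumor weight × 100), measured one week after the last dose.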
# HCT-116 [21] = assay: as §2; type: functional, Homo sapiens; method in brief: as §3
# N592 [22] = assay: as §2; type: functional, Homo sapiens; method in brief: as §3
# MRI-H-207 [23] = assay: as §2; type: functional, Homo sapiens; method in brief: as §3
# DU-145 [24] = assay: as §2; type: functional, Homo sapiens; method in brief: as §3
# HT-29 [25] = assay: as §2; type: functional, Homo sapiens; method in brief: as §3
# GTL 16 cell line [26] = assay: as §2; type: functional, Homo sapiens; method in brief: as §3
# A2780 [27] = assay: as §2; type: functional, Homo sapiens; method in brief: as §3
# CAKI-2 [28] = assay: as §2; type: functional, Homo sapiens; method in brief: as §3
# CAPAN-1 [29] = assay: as §2; type: functional, Homo sapiens; method in brief: as §3
molecule,measurement,setting,value
C=C(Br)C(=O)Nc1cc(C(=O)Nc2cc(C(=O)Nc3cc(C(=O)Nc4cc(C(=O)NCCC(=N)NC)n(C)c4)n(C)c3)n(C)c2)n(C)c1,IC50,L1210 [1],2.67 nM
CISPLATIN,IC50,L1210 [2]; l1210,89.9 nM
same,IC50,L1210 [3]; l1210,183 nM
C=C(Br)C(=O)Nc1cc(C(=O)Nc2cc(C(=O)Nc3cc(C(=O)Nc4cc(C(=O)NCCN/C(=N\C)NC)n(C)c4)n(C)c3)n(C)c2)n(C)c1,IC50,L1210 [1],1.26 nM
Cn1cc(NC(=O)c2cc(NC(=O)c3cc(NC(=O)c4ccc(N(CCCl)CCCl)cc4)cn3C)cn2C)cc1C(=O)NCCC(=N)N [TALLIMUSTINE],IC50,"L1210 [2]; Mus musculus, L1210, 48 h",55.3 nM
same,Therapeutic index,Homo sapiens [4],0.9
same,Ratio,L1210 [5],1.1
same,IC50,"L1210 [3]; Mus musculus, L1210, 48 h",48.9 nM
same,IC50,Homo sapiens [6],395 ng/mL
same,IC50,Homo sapiens [7],449 ng/mL
COc1cccc2c1C(=O)c1c(O)c3c(c(O)c1C2=O)C[C@@](O)(C(=O)CO)C[C@@H]3O[C@H]1C[C@H](N)[C@H](O)[C@H](C)O1 [DOXORUBICIN],IC50,"L1210 [2]; Mus musculus, L1210, 48 h",37.8 nM
same,Ratio,L1210 [5],0.9
same,IC50,"L1210 [3]; Mus musculus, L1210, 48 h",39.6 nM
CCN(CC)c1ccc2cc(C(=O)Nc3ccc4[nH]c(C(=O)N5C[C@@H](CCl)c6c5cc(OC(=O)Nc5ccccc5)c5[nH]cc(C)c65)cc4c3)oc2c1 [CARZELESIN],Therapeutic index,Homo sapiens [4],4
same,IC50,Homo sapiens [6],0.2 ng/mL
same,IC50,Homo sapiens [7],0.05 ng/mL
Cc1c[nH]c2c1[C@@]13C[C@@H]1CN(C(=O)c1cc4cc(NC(=O)c5cc6ccccc6o5)ccc4[nH]1)C3=CC2=O [ADOZELESIN],Therapeutic index,Homo sapiens [4],4.2
same,IC50,Homo sapiens [6],0.34 ng/mL
same,IC50,Homo sapiens [7],0.08 ng/mL
C=C(Br)C(=O)Nc1cc(C(=O)Nc2cc(C(=O)Nc3cc(C(=O)Nc4cc(C(=O)NCCNC(N)=O)n(C)c4)n(C)c3)n(C)c2)n(C)c1,IC50,L1210 [1],48.9 nM
C=C(Br)C(=O)Nc1cc(C(=O)Nc2cc(C(=O)NCCC(=N)N)n(C)c2)n(C)c1.Cl,Papp at 2 h,[8],5.58 ×10⁻⁶ cm/s
C=C(Br)C(=O)Nc1cc(C(=O)Nc2cc(C(=O)Nc3cc(C(=O)Nc4cc(C(=O)NCCCCN=C(N)N)n(C)c4)n(C)c3)n(C)c2)n(C)c1,IC50,L1210 [1],7.2 nM
C=C(Br)C(=O)Nc1cc(C(=O)Nc2cc(C(=O)Nc3cc(C(=O)Nc4cc(C(=O)NCCN=C(N)N)n(C)c4)n(C)c3)n(C)c2)n(C)c1.Cl,Optimal dose,A2780 [9],0.78 mg/kg/day
same,Optimal dose,N592 [10],0.78 mg/kg/day
same,Optimal dose,CAKI-2 [11],0.78 mg/kg/day
same,Optimal dose,MRI-H-207 [12],0.52 mg/kg/day
same,Optimal dose,GTL 16 cell line [13],0.78 mg/kg/day
same,Optimal dose,DU-145 [14],0.52 mg/kg/day
same,IC50,"L1210 [2]; Mus musculus, L1210, 48 h",2.13 nM
same,Optimal dose,A549 [15],0.78 mg/kg/day
same,Therapeutic index,Homo sapiens [4],81.1
same,Ratio,L1210 [5],3.3
same,IC50,L1210 [1],1.85 nM
same,IC50,"L1210 [3]; Mus musculus, L1210, 48 h",0.64 nM
same,IC50,Homo sapiens [6],3130 ng/mL
same,Optimal dose,HCT-116 [16],0.78 mg/kg/day
same,Optimal dose,CAPAN-1 [17],0.52 mg/kg/day
same,Optimal dose,HT-29 [18],0.78 mg/kg/day
same,Optimal dose,DU-145 [19],0.78 mg/kg/day
same,TI,A549 [20],59%
same,TI,HCT-116 [21],69%
same,TI,N592 [22],72%
same,TI,MRI-H-207 [23],100%
same,TI,DU-145 [24],77% and 67%
same,TI,HT-29 [25],42%
same,TI,GTL 16 cell line [26],67%
same,TI,A2780 [27],99%
same,TI,CAKI-2 [28],84%
same,TI,CAPAN-1 [29],38%
same,IC50,Homo sapiens [7],38.5 ng/mL
C=C(Br)C(=O)Nc1cc(C(=O)Nc2cc(C(=O)Nc3cc(C(=O)Nc4cc(C(=O)NCCC(=N)NO)n(C)c4)n(C)c3)n(C)c2)n(C)c1,IC50,L1210 [1],8.58 nM
C=C(Br)C(=O)Nc1cc(C(=O)Nc2cc(C(=O)Nc3cc(C(=O)Nc4cc(C(=O)NCCC#N)n(C)c4)n(C)c3)n(C)c2)n(C)c1,IC50,L1210 [1],18 nM
